Compounds with a hit are over-represented: about 2.3% of the library has one in this group of screens.
Myeloid diff 2 – promotes myeloid progenitor differentiation. 1% of 360,000 active. ER-HoxA9 myeloid progenitors, lysozyme-GFP differentiation, flow cytometry. calls only at 10 µM. AID 624256;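 active = normalized GFP-positive differentiation at or above the plate's own cutoff, the solvent-only control mean plus 3 SD; inconclusive = no clear call, values can overlap the other calls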;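 also: cells exposed to compound for four days before flow analysis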
CSN deneddyl inh – inhibitors of human CSN-mediated cullin deneddylation; Purified CSN, SCF-Nedd8-OG deneddylation, fluorescence polarization; Q92905; inhibition, % at 12.5 µM; 0.38% of 360,000 active;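 active = pattern-corrected inhibition above about 35%, with an unprinted fluorescence ratio check between 0.5 and 1.5, limit read from the data, passing the limit was not always enough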;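 also: 0% = enzyme with substrate and 100% = substrate without enzyme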
Target sequence (Q92905 whole entry, looked up, one chain of several): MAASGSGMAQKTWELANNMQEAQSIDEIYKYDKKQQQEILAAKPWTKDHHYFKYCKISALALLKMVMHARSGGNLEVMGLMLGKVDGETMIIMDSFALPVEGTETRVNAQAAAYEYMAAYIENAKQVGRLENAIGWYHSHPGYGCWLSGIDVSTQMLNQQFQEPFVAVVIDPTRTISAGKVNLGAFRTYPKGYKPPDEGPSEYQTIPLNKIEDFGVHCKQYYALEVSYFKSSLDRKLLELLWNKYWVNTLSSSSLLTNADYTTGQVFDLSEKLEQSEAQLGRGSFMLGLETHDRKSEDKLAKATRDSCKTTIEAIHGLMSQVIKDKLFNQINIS
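assay system = purified human Csn5 enzyme expressed in HEK293T cells | amount = 0.24 nM enzyme | buffer or medium = Tris/NaCl/DTT buffer, pH 7.5 | reagent = 10 nM SCFSkp2-Nedd8OG | compound = one concentration, 12.5 µM, 0.25% DMSO | times = 90 min reaction at room temperature | signal = FP | read-out basis = % inhibition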
TPT1 inh – inhibitors of Candida albicans tRNA 2'-phosphotransferase TPT1; recombinant caTPT1, FP RNA substrate dephosphorylation; inhibition, % at 5 µM; 0.81% of 300,000 active;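 active = inhibition above the mean of all tested compounds plus 3 SD, set per screening campaign, cut at about 24% in these data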;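 also: plate controls were DMSO alone for no effect and ferristatin control at 100 nM for full effect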
Rpn11 block – blocks the human proteasome subunit Rpn11; O00487; human 26S proteasome, Ub4-pepOG fluorescence polarization; 20S core pre-blocked with epoxomicin; inhibition, % at 20 µM; 0.59% of 360,000 active; AID 588493;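 active = inhibition at 20 µM, scaled to each plate's controls, above about 33%, limit read from the data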
Target sequence (O00487 whole entry, looked up): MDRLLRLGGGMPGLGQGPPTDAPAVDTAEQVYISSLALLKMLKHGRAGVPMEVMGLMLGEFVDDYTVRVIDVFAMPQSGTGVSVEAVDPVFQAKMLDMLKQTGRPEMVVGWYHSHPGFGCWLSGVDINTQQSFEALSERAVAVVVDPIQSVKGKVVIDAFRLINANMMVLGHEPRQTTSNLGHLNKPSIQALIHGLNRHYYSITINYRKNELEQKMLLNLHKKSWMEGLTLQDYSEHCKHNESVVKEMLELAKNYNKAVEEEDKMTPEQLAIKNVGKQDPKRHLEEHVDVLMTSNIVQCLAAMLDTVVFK
HNF4A DNA FP – change in binding of human HNF4 alpha to DNA. P41235. HNF4a-FITC DNA binding, fluorescence polarization, 1 h. activity change, % at 10 µM. 0.3% of 360,000 active; in the data active = activity change above about 30%, passing the limit was not always enough
* hit, by the source's call; i = inactive; u = inconclusive; x = no result given; + = active, no number.

SMILES | Myeloid diff 2 | CSN deneddyl inh | TPT1 inh | Rpn11 block | HNF4A DNA FP
O=c1oc2ccccc2nc1/C=C(O)/C=C/c1ccc(F)cc1 | i | 2 | 3 | 11 | 3
CCOC(=O)C1=C(C)NC2=C(C(=O)CC(c3cccs3)C2)C1c1cccs1 (stereo unspecified) | + | 2 | -5 | 1 | 1
Cc1noc(C)c1-c1ccc(C(=O)Nc2cccc(C(F)(F)F)c2)c2occc12 | i | -3 | x | 0 | -2
COc1ccccc1/C=C/C=N/NC(=O)c1cc(-c2ccco2)[nH]n1 | i | 45* | 5 | 28 | -18
CC(=NNC(=S)N1CCN(c2ccccn2)CC1)c1nccs1 | u | 8 | x | 20 | -1
Cc1c(NC(=O)c2cccnc2Cl)c(=O)n(-c2ccccc2)n1C | x | 0 | 2 | -12 | 0
CN1C(=O)C(=C2CCCCCC2)SC1=S | i | 2 | 0 | 6 | -2
Cc1cccc(OCc2nnc(SCC(=O)O)n2-c2ccccc2)c1 | i | -1 | -2 | -5 | -2
CN1CCN(c2nc(C(N)=O)cc(-c3ccccc3)n2)CC1 | i | 0 | -1 | 39* | 1
Clc1ccc(C2=Nc3cc(Cl)ccc3OC2)cc1 | i | -9 | 2 | -11 | 68*
O=[N+]([O-])c1ccccc1-c1ccc(C(=S)N2CCCCC2)o1 | i | 5 | -3 | -9 | 2
OC(c1ccccc1)c1ncc(-c2cccc(OCc3ccccc3)c2)[nH]1 (stereo unspecified) | i | -3 | x | 3 | 6
CCOP(=O)(OCC)C(Cc1ccc(OC)c(OC)c1)N=C(c1ccccc1)c1ccccc1 (stereo unspecified) | i | -1 | x | 2 | 2
CCCCCCSc1ccc([C@@H]2[C@H]3C(=O)N(C)C(=O)[C@H]3[C@]3(C(=O)OC)CCCCN23)cc1OC | + | 7 | 5 | 8 | 8
N/C(=N\OC(=O)Nc1ccccc1)c1ncc([N+](=O)[O-])s1 | + | 0 | 0 | 1 | 3
O=C(NN=Cc1c(O)ccc2ccccc12)c1ccc2c(c1)OCO2 | i | 6 | x | 12 | 3
Cn1c(-c2ccccc2[N+](=O)[O-])[n+](C)c2ccccc21 | + | -1 | 1 | 0 | 1
CN(C)CCNC(=O)/C(=C/c1ccc(-c2ccc(Cl)cc2Cl)o1)NC(=O)c1ccccc1 | + | 8 | 3 | 15 | 3
CCN1CCN(C2=CC3=CC(=C(C#N)C#N)CCC3CC2)CC1 (stereo unspecified) | + | -98 | x | x | -114
O=C(/C=C/c1ccc(-c2ccccc2[N+](=O)[O-])o1)c1ccc(Br)cc1 | i | 5 | 5 | 6 | 1
O=c1oc(/C=C/c2ccccc2)nc2sc3c(c12)CCC3 | i | 4 | 2 | x | 47*
CC(C)Cc1ccc(C(C)C(=O)O)cc1 (stereo unspecified) | + | -2 | 2 | -5 | x
Cc1ccccc1Cc1c(C)nc2nc(SCC(=O)NCCCN3CCCCC3)nn2c1C | i | -4 | -2 | -16 | 9
CCCOc1ccc(C(=O)Nc2ccc3c(c2)OCCO3)cc1 | i | 1 | -3 | 1 | 2
CC1CN(C(C)C(=O)NNC(=O)c2ccc(F)cc2)CC(C)O1 (stereo unspecified) | + | 0 | x | 2 | 0
SMILES | Myeloid diff 2 | CSN deneddyl inh | TPT1 inh | Rpn11 block | HNF4A DNA FP
O=C(O)CCC(=O)Nc1ccc(S(=O)(=O)c2ccc(NC(=O)CCC(=O)O)cc2)cc1 | i | 2 | -4 | 3 | -1
COC(=O)[C@@]12C[C@@H](CC(=O)NCCc3ccccc3OC)C(=O)N(Cc3cccc4ccccc34)C1=CCC(C)(C)C2 | i | 0 | x | x | -4
CCCCCCCCN1C(=O)[C@H](CC(=O)N2CCCC2)C[C@@]2(C(=O)OC)CCCCC=C12 | u | 2 | x | x | 1
Cc1cc(C)c2nc3nc(C)c(C)cc3c(N)c2c1 | + | 9 | x | 13 | 2
Cc1ccc(C2=NN(C(=O)CSc3nccn3C)C(c3ccco3)C2)cc1 (stereo unspecified) | + | 3 | -1 | 0 | 2
CCn1c(=O)c(C(=O)CN2CCCc3ccccc32)c(N)n(Cc2ccccc2)c1=O | i | 48* | 14 | x | 88
COc1cccc(/C=N/NC(=O)NC2CCCCC2)c1O | i | -1 | -4 | -3 | -5
COc1ccc(C(=O)c2oc3ccc(OC)cc3c2N)cc1 | i | 3 | 0 | 3 | -1
C#CCOCCOCCOCCNc1nc(N2CCN(C(=O)CCCCCCCCCCNC(=O)[C@H]([C@@H](C)CC)n3cc(CCCCCN)nn3)CC2)nc(N2CCN(C(=O)CCCCCCCCCCNC(=O)[C@@H]([C@H](C)O)n3cc(C)nn3)CC2)n1 | u | 17 | -6 | 45* | 15
Cc1ccc(SCCNC(=O)CN2C(=O)c3ccccc3S2(=O)=O)cc1 | i | 2 | -2 | 0 | 0
O=C(CN1CCOCC1)Nc1cc(C(F)(F)F)ccc1Cl | i | 3 | 0 | -7 | -2
COc1ccc(Nc2nc3cc(C)ccc3cc2C#N)cc1 | + | 2 | 3 | 8 | -1
N#CCCn1cc(/C=N/N=C2\NC(=O)C(CC(=O)O)S2)c(-c2ccc(F)cc2)n1 (stereo unspecified) | i | -2 | 3 | 11 | -1
CC(C)c1ccc(N(C)C(=O)Cc2c(C(=O)O)n(C)c3ccccc23)cc1 | + | 2 | 0 | -3 | 1
CC(=O)Nc1cccc(NC(=O)CCNC(=O)c2ccccc2)c1 | i | -2 | x | -8 | 2
O=C(CSc1nc(-c2ccccc2)nc2c1Cc1ccccc1O2)Nc1ccccc1 | x | x | -1 | x | x
Cc1ccc(C)c(CSc2nnc(-c3cccs3)n2Cc2ccco2)c1 | + | 3 | 3 | 6 | 13
CCCC(=O)N(c1ccc(OCC)cc1)S(=O)(=O)c1ccc2c3c(cccc13)C(=O)N2C | + | 1 | 0 | -4 | 0
COc1ccc(S(=O)(=O)N2CCN(C(=O)Cc3ccsc3)CC2)cc1 | i | 1 | x | -1 | 0
Cc1nc2c3cc(F)ccc3n(Cc3ccc(F)cc3)c2s1 | + | 6 | 1 | -1 | -3
S=c1nc(COc2ccccc2)[nH]c2ccccc12 | + | -2 | 3 | -3 | -3
CCOC(=O)c1ccc(NC(=O)CN2CCN(C(=O)C3CCCO3)CC2)cc1 (stereo unspecified) | i | 1 | 0 | -3 | 0
CC(=O)C1=C(C)NC(SCC(=O)c2ccc(Cl)cc2)=C(C#N)C1c1ccco1 (stereo unspecified) | + | 6 | 15 | 33 | 9
COc1cc(/C=C/C(=O)O)cc(OC)c1O | + | -4 | -3 | 0 | -2
Cc1ccc(NC(=O)/C(C#N)=C/c2ccc(C)s2)c(C)c1 | i | 70* | -4 | x | 63
Cn1c(=O)c2c(SCC(=O)Nc3nccs3)nc(C3CC3)nc2n(C)c1=O | + | -2 | -8 | -3 | 7
Nc1c(C(=O)NCc2ccco2)c2nc3ccccc3nc2n1CCc1ccc(F)cc1 | i | 43* | 20 | 43* | 13
CCN(C(=O)CSc1n[nH]c(-c2ccc(OC)cc2)n1)c1c(N)n(Cc2ccccc2)c(=O)[nH]c1=O | + | 15 | x | 9 | 18
